Assay outcomes (PubChem)
T cell HTS = T cell immune modulators affecting CD8 T cell-vesicle binding. 2C CD8+ T cell-vesicle binding, flow cytometry; hits give low values. response (vesicle binding), % at 7 µM. 0.068% of 330,000 active;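 active = response, share of CD8 T cells binding vesicles, and their 90th percentile fluorescence all below set limits, cut at about 80% in these data, passing the limit was not always enough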;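 also: values below 100% mean blocked vesicle binding to the CD8+ T cells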
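Assay system – 2C mouse CD8+ T cells · Also added – QL9-loaded Drosophila micro-vesicles · Timing – Cell–vesicle co-incubation 1.5 h at 37 °C, staining 20 min on ice · Signal – flow cytometry of vesicle-bound cells · Measure – percent CD8+ FL2 mean versus row control · Controls – Peptide-free naked vesicles (low) and QL9 vesicles with 0.7% DMSO vehicle (high)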
N-glyco inh = N-linked glycosylation inhibition; D54 ERlucT glycosylation luciferase reporter, 24 h; percent of 100 nM tunicamycin response; reporter increase, % at 12.5 µM; 0.23% of 360,000 active; AID 588692;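 active = mean luciferase reporter signal, scaled so untreated is 0 and the glycosylation-blocking control 100, at or above a set limit in every replicate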;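 also: luciferase carries N-glycosylation sites so blocking glycosylation raises the light; 0% = median of neutral control wells and 100% = median of 100 nM tunicamycin wells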
ALR inh = blocks human ALR sulfhydryl oxidase activity | P55789 | purified ALR, DTT oxidation, H2O2 HRP-luminol luminescence | inhibition, % (no concentration beside the values) | 3.8% of 290,000 active | AID 485317;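 active = mean replicate inhibition above about 79%, with every replicate also reaching it, limit read from the data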
Target sequence (P55789 whole entry, looked up): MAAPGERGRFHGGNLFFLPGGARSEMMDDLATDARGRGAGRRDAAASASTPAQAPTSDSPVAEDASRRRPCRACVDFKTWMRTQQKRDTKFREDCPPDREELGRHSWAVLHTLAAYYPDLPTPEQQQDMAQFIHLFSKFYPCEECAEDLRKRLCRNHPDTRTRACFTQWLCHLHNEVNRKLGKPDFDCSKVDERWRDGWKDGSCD
* hit, by the source's call; x = no result shown. This is one part of a sample in which hits are shown more often than they occur.

SMILES | T cell HTS | N-glyco inh | ALR inh
CCOc1ccc(Nc2ccnc3cc(Cl)ccc23)cc1 | 269 | -3 | -3
CC(C)Cn1c(-c2nn(C)cc2Cl)n[nH]c1=S | 226 | 2 | 10
CCOCCCNC(=O)Cn1cc2c(n1)CCCC2 | 341 | 2 | -16
CCN(CC)c1ccc(NC(=O)c2ccc(Br)o2)cc1 | 223 | -4 | 96*
O=C(CSc1nnc(-c2ccc(F)cc2)c2ccccc12)Nc1ccccc1 | 986 | 0 | 99*
CCC(=O)Nc1nnc(SCC(=O)Nc2cccc(Cl)c2)s1 | 491 | 1 | -1
CCc1ccc(NC(=O)CCc2ccc(CC)o2)cc1 | 206 | 3 | 24
O=C(CSc1nnc(CNC(=O)c2c(F)cccc2Cl)o1)NCc1ccccc1 | 259 | 2 | -26
CCN(CC)c1ccc(NC(=O)c2cccc(C)c2OC)c(C)c1 | 267 | -1 | 99*
CN(CC(=O)NCCc1ccccc1)S(=O)(=O)c1cccc2nsnc12 | 98 | -1 | -2
O=C(NC(=S)Nc1cccnc1Cl)c1ccc(F)cc1 | 344 | 2 | -8
Cc1ccc(C)c(NC(=O)CSc2nc(=O)n(CCN3CCOCC3)c3c2CCCC3)c1 | 416 | 1 | -1
CCOC(=O)C1CCN(S(=O)(=O)c2cccc(-c3cn4cccnc4n3)c2)CC1 | 288 | -1 | 98*
CCOc1nc(Oc2cccc(C(=O)O)c2)nc(Oc2cccc(C(=O)O)c2)n1 | 169 | 1 | 97*
Cn1c(=O)c2c(nc(C3CC4C5CCC(C5)C4C3)n2C)n(C)c1=O (stereo not given) | x | 8 | x
O=[N+]([O-])c1cccc(Cl)c1NCCNc1ncc(C(F)(F)F)cc1Cl | 340 | -3 | 100*
COc1cc(C[C@@H](CO)[C@H](CO)Cc2ccc(O)c(OC)c2)ccc1O | 831 | x | 97*
O=C(CSC1=NC(=O)C(c2ccccc2)C(=O)N1)Nc1ccccc1[N+](=O)[O-] (stereo not given) | 454 | 1 | 95*
COc1ccc(-n2ccnc(SCC(=O)NCc3ccc(C)cc3)c2=O)cc1Cl | 350 | 2 | 98*
CCN(CC)CCCn1c2c(c(SCC(=O)Nc3ccc(C)c(F)c3)nc1=O)CCC2 | 436 | -6 | 97*
CCCCn1c(NCc2ccncc2)nc2ccccc21 | 252 | 1 | 23
O=C(CCn1c(=O)sc2ccccc21)NC1CCCCC1 | 239 | 0 | 7
COc1cc(NCCC(=O)c2cccs2)c(OC)cc1Cl | 205 | 1 | 100*
COc1ccc(CCC(=O)Nc2nnc(C(F)(F)F)s2)cc1 | 368 | 2 | -2
Nc1c(Cl)ncnc1NCc1cccnc1 | 191 | 0 | -33
SMILES | T cell HTS | N-glyco inh | ALR inh
Cc1c(OCC(=O)NC(Cc2ccc(Cl)cc2)C(=O)O)ccc2c1oc(=O)c1ccccc12 (stereo not given) | 320 | -2 | 88*
Cc1ccc(NC(=O)C2(C)CCN2CCc2ccccc2)cc1 (stereo not given) | x | 0 | x
COc1ccc(C(=O)NC2CCCc3ccccc32)cc1OC1CCN(C(C)=O)CC1 (stereo not given) | 498 | 2 | -11
Cc1c(C)c2ccc(OCC(=O)N[C@@H](Cc3ccccc3)C(=O)O)cc2oc1=O | 374 | 0 | 11
Cc1ccc(S(=O)(=O)N(C)C[C@@H]2Oc3ccc(NS(C)(=O)=O)cc3CC(=O)N([C@H](C)CO)C[C@@H]2C)cc1 | 469 | 4 | 8
CS(=O)(=O)c1ccc(C(=O)OCC(=O)NC(=O)Cc2ccccc2)cc1 | 265 | 2 | -9
CCOC(=O)c1ccc(NCc2nc3ccccc3n2C)cc1 | 474 | 1 | 0
O=S1(=O)NC(=NC2CCCCCC2)c2ccccc21 | 473 | 1 | 89*
CC(Oc1ccc2ccc(=O)oc2c1)C(=O)NC1CC(C)(C)NC(C)(C)C1 (stereo not given) | 429 | 1 | 2
CC(=O)Nc1ccc(N=NN2CCOCC2)cc1 | 348 | 1 | 11
CCCN1CCC(=O)N([C@H](CN=[N+]=[N-])CC(C)C)CC1 | 613 | 0 | -12
CCC(C)Nc1nc2c(c(=O)[nH]c(=O)n2C)n1CCOc1ccccc1 (stereo not given) | 95 | 4 | 98*
N#Cc1ccccc1Cn1c(=O)n(Cc2ccc(C(=O)NCc3ccco3)cc2)c(=O)c2sccc21 | 335 | -5 | 94*
O=C(N/N=C/c1ccccc1)C(=O)N/N=C/c1ccccc1 | 372 | 0 | -2
COCC1CCN(C(=O)c2ccc3oc(CCc4ccccc4)nc3c2)C1 (stereo not given) | x | 0 | x
CCOC(=O)N1CCN(C2CCCN(C(=O)c3ccccc3C(F)(F)F)C2)CC1 (stereo not given) | x | 4 | x
COC(=O)CC1(CC(N)=O)SCCS1 | x | 12 | x
CCn1c2ccccc2c2nnc(NN)nc21 | 109 | 2 | -5
CN(C)c1ccc(NC(=O)CN2CCN(S(=O)(=O)c3cc(Cl)ccc3Cl)CC2)cc1 | 181 | 1 | 99*
Cn1c(CNC(=O)c2ccco2)nnc1SCC(=O)N1CCN(c2ccccc2F)CC1 | 129 | -1 | x
Cc1ccc2nc(C)c(C)nc2c1N | 455 | 2 | 2
COc1ccccc1OCCCC(=O)Nc1nnc(C2CCCO2)s1 (stereo not given) | 371 | 6 | -3
C=CCn1c(N)c(C(=O)OCC)sc1=S | 534 | 0 | 99*
Cc1cc(NC(=O)CSc2nc3c(c(=O)n2C)SCC3)no1 | 480 | 3 | 4
COc1cc(CNCc2ccccc2)c(Br)cc1OC1CCCC1 | 222 | -5 | -54
SMILES | T cell HTS | N-glyco inh | ALR inh
CCc1nc(SCC(=O)Nc2ccc(N(C)C)cc2)n[nH]1 | 229 | 9 | 98*
C[C@@H]1CN([C@H](C)CO)C(=O)CCCn2nncc2CO[C@@H]1CN(C)C(=O)c1ccncc1 | x | 3 | x
C=C(C)Cn1c2ccc(NC(=O)CCOCC)cc2c(=O)n1C | x | 0 | x
CC(C)NC(=O)COc1coc(CN2CCN(c3ccccc3)CC2)cc1=O | 306 | 1 | 50
NS(=O)(=O)c1ccc(NS(=O)(=O)c2ccc(NC(=O)C3CC3)cc2)cc1 | 331 | 2 | 9
Cc1ccccc1NC(=O)C1CCN(C2=NS(=O)(=O)c3ccccc32)CC1 | 150 | 4 | 9
CCN(CC)CC(=O)Nc1cccc2c1C(=O)c1ccccc1C2=O | 294 | 7 | -7
CCCCc1ccc(NC(=O)CSc2nc(=O)n(CCN3CCOCC3)c3c2CCC3)cc1 | 124 | -1 | 99*
CN(C)CCCNc1cc(O)c2ncccc2c1 | 690 | 0 | 17
CCN(CC)c1ccc(C(=O)O)cc1 | 280 | 1 | 37
Cc1nc([N+](=O)[O-])c(Sc2nc3ccccc3n2C)n1Cc1ccccc1 | 241 | 12 | 98*
